GAA850 FXN act: FXN promoter activators, primary screen, cell-based, luciferase luminescence, HEK293 lucGAA850 | HEK293 lucGAA850 FXN promoter luciferase reporter, 24 h; percent of 10 µM SAHA response | activation, % at 6 µM | 360,000 tested, 0.56% active;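 active means activation above the average of all compounds screened plus 3 SD, cutoff fixed separately per campaign, cut at about 7.5% in these data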
NR2E3 ag-1: inhibitors of NR2E3-RetCOR corepressor binding, primary screen, NR2E3 agonist project, biochemical, TR-FRET, GST-NR2E3, biotin-RetCOR. Photoreceptor-specific nuclear receptor (Homo sapiens), Q9Y5X4. 1536-well. inhibition of corepressor binding, % at 4.78 µM. 320,000 tested, 0.12% active;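 active means percent inhibition above the cutoff of mean plus 3 SD of all tested compounds, set per screening campaign, cut at about 20% in these data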
Target sequence (Q9Y5X4 whole entry, looked up): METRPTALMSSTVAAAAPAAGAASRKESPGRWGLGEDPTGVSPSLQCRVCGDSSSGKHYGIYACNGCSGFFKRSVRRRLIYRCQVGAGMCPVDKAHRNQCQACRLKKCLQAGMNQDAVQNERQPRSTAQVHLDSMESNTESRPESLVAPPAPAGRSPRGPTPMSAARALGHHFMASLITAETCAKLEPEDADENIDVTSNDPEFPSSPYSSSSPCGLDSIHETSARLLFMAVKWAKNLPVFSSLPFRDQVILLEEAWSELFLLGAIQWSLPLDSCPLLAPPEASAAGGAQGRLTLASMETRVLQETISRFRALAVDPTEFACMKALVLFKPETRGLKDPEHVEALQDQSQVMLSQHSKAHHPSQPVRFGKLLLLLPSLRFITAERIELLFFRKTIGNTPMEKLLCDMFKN
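Material: NR2E3–RetCOR corepressor complex | Quantity: 1.35 nM GST-tagged NR2E3 final | Schedule: 5 h at 4 °C | Replication: Singlicate compound wells | Reagent: RetCOR corepressor, biotinylated, 7 nM | Controls: Biotin wells as high control, 0.6% DMSO wells as low control | Signal: TR-FRET, Eu(K)-anti-GST donor, streptavidin-D2 acceptor, ex 340, em 617/671 nm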
T cell HTS: modulators of CD8 T cell-vesicle binding, primary screen, mouse 2C CD8+ T cells, flow cytometry; 2C CD8+ T cell-vesicle binding; hits give low values; response (vesicle binding), % at 7 µM; 330,000 tested, 0.068% active;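 active means response, share of CD8 T cells binding vesicles, and their 90th percentile fluorescence all below set limits, cut at about 80% in these data, passing the limit was not always enough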;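 further: values below 100% mean blocked vesicle binding to the CD8+ T cells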
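Material: murine 2C transgenic CD8+ T lymphocytes / Also added: QL9-peptide-loaded Drosophila micro-vesicles bearing Ld, ICAM-1 and B7-1 / Schedule: binding step 1.5 h, 37 °C, antibody labelling 20 min, ice / Signal: flow cytometry, PE anti-B7-1 (FL2) versus Alexa647 anti-CD8 (FL8), PFA-fixed / Evaluation: percent CD8+ FL2 mean versus row control / Benchmarks: naked versus QL9-loaded vesicles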
Myeloid diff 2: induction of myeloid progenitor differentiation, primary screen, cell-based, flow cytometry, MLPCN library; calls only at 10 µM; AID 624256, 2012; ER-HoxA9 myeloid progenitors, lysozyme-GFP differentiation; 360,000 tested, 1% active;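 active means normalized GFP-positive differentiation at or above the plate's own cutoff, the solvent-only control mean plus 3 SD; inconclusive means no clear call, values can overlap the other calls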;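 further: cells exposed to compound for four days before flow analysis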
NR2E3 ag-2: NR2E3 agonists in two-hybrid cells, primary screen, cell-based, luminescence, CHO-S, Gal4-NCOR/VP16-NR2E3 | luciferase | AID 602229, 2012 | 360,000 tested, 0.35% active | inhibition of corepressor binding, % at 3.98 µM | Photoreceptor-specific nuclear receptor (Homo sapiens), Q9Y5X4;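 active means inhibition above the mean of all tested compounds plus 3 SD, cut at about 70% in these data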;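 further: higher means lower luciferase signal from less NR2E3 corepressor binding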
GAA30 counter: GAA30 FXN promoter activators, confirmation, counter-screen for GAA850 frataxin promoter activator project, cell-based, luminescence, HEK293, lucGAA30, triplicate; shares compounds with GAA850 FXN act; HEK293 lucGAA30 FXN promoter luciferase, 24 h; DMSO = 0%, 5 µM ipriflavone = 100%; activation, % at 6 µM; 1,900 tested, 66% active; AID 588350, 2011;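 active means mean activation above the mean of solvent-only control wells plus 3 SD, cut at about 22% in these data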;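 further: counterscreen of GAA850 promoter hits where activity marks nonselective or luminescence artifacts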
GAA850 confirm: FXN GAA850 promoter activators in reporter cells, confirmation, cell-based, luminescence, HEK293 lucGAA850, triplicate; shares compounds with GAA850 FXN act; HEK293 lucGAA850 FXN promoter luciferase reporter, 24 h; 100% = activation by SAHA; activation, % at 6 µM; 1,900 tested, 86% active;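 active means mean activation above a set limit taken from the primary screen, cut at about 8% in these data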
Large screens that a line does not name were inactive (follow-up assays come after a bar, where shown). The list is not random: actives were taken first. Their share in the collection is about 2%.

c1cncc(C2CCCCN2)c1 (stereo unspecified)	none
O=C1NC(=O)N(Cc2ccccc2)C(=O)/C1=C\C=C\c1ccco1	GAA850 FXN act 13 | GAA30 counter inactive | GAA850 confirm 31
COc1ccc(CNCCc2c[nH]c3ccccc23)c(OC)c1OC	GAA850 FXN act 8.1 | GAA30 counter inactive | GAA850 confirm 8.7
C[C@H](CO)N1C[C@H](C)[C@@H](CN(C)C(=O)Oc2ccc3ccccc3c2)OCc2cnnn2CCCC1=O	none (no result: NR2E3 ag-1, T cell HTS)
COC(=O)C1=C(c2ccc(OC(F)(F)F)cc2)C[C@@H]2CC[C@H]1N2C(=O)NC(C)C	none
CN1C(=O)/C(=C/c2ccc(N3CCCCCC3)o2)C(=O)NC1=S	GAA850 FXN act 9.9 | GAA30 counter 100 | GAA850 confirm 47
COc1ccc(C(=O)C2CCCN(CCc3ccccc3)C2)cc1OC (stereo unspecified)	none (no result: NR2E3 ag-1, T cell HTS)
O=C1NC(=O)N(Cc2ccco2)C(=O)/C1=C/C=C/c1ccco1	GAA850 FXN act 10 | GAA30 counter inactive | GAA850 confirm 26
Cc1ccc(N2C(=O)NC(=O)/C(=C\C=C\c3ccco3)C2=O)cc1C	GAA850 FXN act 8.4, Myeloid diff 2 active | GAA30 counter inactive | GAA850 confirm inactive
CN1CCN(c2ccc3c(c2)S(=O)(=O)c2ccccc2C3=O)CC1	GAA850 FXN act 8.8 | GAA30 counter 97 | GAA850 confirm 35
C/C(=N\N1CCCCC1c1cccnc1)c1c(O)n(C2CCCCC2)c(=S)[nH]c1=O (stereo unspecified)	GAA850 FXN act 8.2 | GAA30 counter inactive | GAA850 confirm 17
O=C1C(=O)N(c2ccccc2)P(=O)(N(CCCl)CCCl)N1c1ccccc1	none (no result: NR2E3 ag-1, T cell HTS)
O=C1NC(=O)N(c2ccccc2)C(=O)/C1=C/C=C/c1ccco1	none
COC(C)(C)CCCC(C)C/C=C/C(C)=C/C(=O)OC(C)C (stereo unspecified)	none
O=S(=O)(c1cc(Cl)cc(Cl)c1)N1Cc2cc(-c3cccc(F)c3)ccc2-n2nncc2C1	none (no result: GAA850 FXN act, NR2E3 ag-1, T cell HTS)
O=[N+]([O-])c1ccc(Cl)c([N+](=O)[O-])c1	GAA850 FXN act 8.0, Myeloid diff 2 inconclusive | GAA30 counter 38 | GAA850 confirm 78
CN(C)C1C(=O)C(C(N)=O)=C(O)C2(O)C(=O)C3=C(O)c4c(O)cccc4C(C)(O)C3C(O)C12 (stereo unspecified)	GAA850 FXN act 16 | GAA30 counter 33 | GAA850 confirm 11
COC1/C=C/C=C(\C)Cc2cc(O)c(Cl)c(c2)N(C)C(=O)CC(OC(=O)C(C)C)C2(C)OC2C(C)C2CC1(O)NC(=O)O2 (stereo unspecified)	GAA850 FXN act 19 (no result: NR2E3 ag-1, T cell HTS, Myeloid diff 2) | GAA30 counter inactive | GAA850 confirm 21
O=[N+]([O-])c1ccc(O)c([N+](=O)[O-])c1	none
CC12C(C(=O)O)C1(c1ccccc1)C2C(=O)O (stereo unspecified)	none (no result: NR2E3 ag-1, T cell HTS)
COc1cccc(CNCCc2c[nH]c3ccccc23)c1OC	none
Cn1cccc1/C=C1\C(=O)NC(=O)N(Cc2ccco2)C1=O	none (no result: NR2E3 ag-1, T cell HTS)
Cc1ccc(N2C(=O)NC(=O)/C(=C\C=C\c3ccco3)C2=O)cc1	GAA850 FXN act 8.0 | GAA30 counter inactive | GAA850 confirm 20
c1cncc(C2Nc3cccc4cccc(c34)N2)c1	GAA850 FXN act 12 | GAA30 counter 26 | GAA850 confirm inactive
C=CC(=O)OCCO	none (no result: NR2E3 ag-1, T cell HTS)
O=C1C=C2C=C[C@@H]3CC2(O1)[C@H]1CCCCN31	GAA850 FXN act 8.1 | GAA30 counter 36 | GAA850 confirm 14
